# Experimental data taken from ChEMBL document CHEMBL1629517, “Molecular properties prediction, synthesis and antimicrobial activity of some newer oxadiazole derivatives” (2010).
# Columns and labels:
# Staphylococcus aureus [1] = assay: Antibacterial activity against Staphylococcus aureus ATCC 25923 at 200 ug/ml after 24 hrs by disc-diffusion method; format: functional; settings: ATCC 25923, 24 h, read-out: IZ
# Pseudomonas aeruginosa [2] = assay: Antibacterial activity against Pseudomonas aeruginosa ATCC 27853 at 100 ug/ml after 24 hrs by disc-diffusion method; format: functional; settings: ATCC 27853, 24 h, read-out: IZ
# Escherichia coli [3] = assay: Antibacterial activity against Escherichia coli ATCC 25922 at 200 ug/ml after 24 hrs by disc-diffusion method; format: functional; settings: ATCC 25922, 24 h, read-out: IZ
# Candida albicans [4] = assay: Antifungal activity against Candida albicans at 100 ug/ml after 48 hrs by agar diffusion method; format: functional; settings: read-out: IZ
# How it was run: (§1)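 Agar well diffusion on Sabouraud agar (peptone 1 g, D-glucose 4 g, agar 2 g per 100 ml water, pH 5.7). Plates were lawned with a saline suspension of spores, excess was decanted, and plates were dried 1 h at 37 °C. Compounds in DMSO went into punched wells, and inhibition zones were measured against controls, with voriconazole as standard.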
# Bacillus subtilis [5] = assay: Antibacterial activity against Bacillus subtilis ATCC 6633 after 18 to 24 hrs; format: functional
# Staphylococcus aureus [6] = assay: Antibacterial activity against Staphylococcus aureus ATCC 25923 after 24 hrs by broth dilution technique; format: functional; settings: ATCC 25923, 24 h
# How it was run: (§2)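 MIC by broth dilution: nutrient broth containing logarithmic two-fold serial dilutions of compound was inoculated with about 5 × 10⁵ c.f.u. of actively dividing bacteria.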
# Pseudomonas aeruginosa [7] = assay: Antibacterial activity against Pseudomonas aeruginosa ATCC 27853 at 200 ug/ml after 24 hrs by disc-diffusion method; format: functional; settings: ATCC 27853, 24 h, read-out: IZ
# Bacillus subtilis [8] = assay: Antibacterial activity against Bacillus subtilis ATCC 6633 at 100 ug/ml after 24 hrs by disc-diffusion method; format: functional; settings: ATCC 6633, 24 h, read-out: IZ
# Staphylococcus aureus [9] = assay: Antibacterial activity against Staphylococcus aureus ATCC 25923 after 18 to 24 hrs; format: functional
# Escherichia coli [10] = assay: Antibacterial activity against Escherichia coli ATCC 25922 at 100 ug/ml after 24 hrs by disc-diffusion method; format: functional; settings: ATCC 25922, 24 h, read-out: IZ
# Aspergillus niger [11] = assay: Antifungal activity against Aspergillus niger after 48 hrs; format: functional
# Bacillus subtilis [12] = assay: Antibacterial activity against Bacillus subtilis ATCC 6633 at 200 ug/ml after 24 hrs by disc-diffusion method; format: functional; settings: ATCC 6633, 24 h, read-out: IZ
# Pseudomonas aeruginosa [13] = assay: Antibacterial activity against Pseudomonas aeruginosa ATCC 27853 after 24 hrs by broth dilution technique; format: functional; settings: ATCC 27853, 24 h; how it was run: as §2
# Aspergillus niger [14] = assay: Antifungal activity against Aspergillus niger at 200 ug/ml after 48 hrs by agar diffusion method; format: functional; settings: read-out: IZ; how it was run: as §1
# Candida albicans [15] = assay: Antifungal activity against Candida albicans after 48 hrs; format: functional
# Pseudomonas aeruginosa [16] = assay: Antibacterial activity against Pseudomonas aeruginosa ATCC 27853 after 18 to 24 hrs; format: functional
# Candida albicans [17] = assay: Antifungal activity against Candida albicans at 200 ug/ml after 48 hrs by agar diffusion method; format: functional; settings: read-out: IZ; how it was run: as §1
# Aspergillus niger [18] = assay: Antifungal activity against Aspergillus niger at 100 ug/ml after 3 to 4 days by agar diffusion method; settings: read-out: IZ
# Staphylococcus aureus [19] = assay: Antibacterial activity against Staphylococcus aureus ATCC 25923 at 100 ug/ml after 24 hrs by disc-diffusion method; format: functional; settings: ATCC 25923, 24 h, read-out: IZ
# Escherichia coli [20] = assay: Antibacterial activity against Escherichia coli ATCC 25922 after 24 hrs by broth dilution technique; format: functional; settings: ATCC 25922, 24 h; how it was run: as §2
# Bacillus subtilis [21] = assay: Antibacterial activity against Bacillus subtilis ATCC 6633 after 24 hrs by broth dilution technique; format: functional; settings: ATCC 6633, 24 h; how it was run: as §2
# Escherichia coli [22] = assay: Antibacterial activity against Escherichia coli ATCC 25922 after 18 to 24 hrs; format: functional
MIC (Staphylococcus aureus [6]) [µg/mL],MIC (Pseudomonas aeruginosa [13]) [µg/mL],MIC (Escherichia coli [20]) [µg/mL],MIC (Bacillus subtilis [21]) [µg/mL],SMILES,zone of inhibition at 200 µg/mL (Staphylococcus aureus [1]) [mm],zone of inhibition at 100 µg/mL (Pseudomonas aeruginosa [2]) [mm],zone of inhibition at 200 µg/mL (Escherichia coli [3]) [mm],zone of inhibition at 100 µg/mL (Candida albicans [4]) [mm],MBC (Bacillus subtilis [5]) [µg/mL],zone of inhibition at 200 µg/mL (Pseudomonas aeruginosa [7]) [mm],zone of inhibition at 100 µg/mL (Bacillus subtilis [8]) [mm],MBC (Staphylococcus aureus [9]) [µg/mL],zone of inhibition at 100 µg/mL (Escherichia coli [10]) [mm],zone of inhibition at 200 µg/mL (Bacillus subtilis [12]) [mm],zone of inhibition at 200 µg/mL (Aspergillus niger [14]) [mm],MBC (Pseudomonas aeruginosa [16]) [µg/mL],zone of inhibition at 200 µg/mL (Candida albicans [17]) [mm],zone of inhibition at 100 µg/mL (Aspergillus niger [18]) [mm],zone of inhibition at 100 µg/mL (Staphylococcus aureus [19]) [mm],MBC (Escherichia coli [22]) [µg/mL],further results
12.5,25,12.5,25,COc1cc(/C=C/C(=O)c2ccccc2)ccc1OCc1nnc(-c2ccccc2)o1,18,23,20,16,50,25,13,50,19,14,25,50,18,21,16,25,MFC (Aspergillus niger [11]): 25 µg/mL; MIC (Aspergillus niger [11]): 12.5 µg/mL; MFC (Candida albicans [15]): 25 µg/mL; MIC (Candida albicans [15]): 12.5 µg/mL
12.5,25,12.5,6,COc1cc(/C=C/C(=O)c2ccccc2)ccc1OCc1nnc(-c2ccc(Cl)cc2)o1,14,19,18,12,12.5,22,9,25,16,11,20,50,15,18,12,25,MFC (Aspergillus niger [11]): 25 µg/mL; MIC (Aspergillus niger [11]): 12.5 µg/mL; MFC (Candida albicans [15]): 50 µg/mL; MIC (Candida albicans [15]): 25 µg/mL
6,12.5,6,6,COc1cc(/C=C/C(=O)c2ccccc2)ccc1OCc1nnc(-c2ccc(C)cc2)o1,16,23,21,15,12.5,25,12,25,19,14,22,50,16,20,15,25,MFC (Candida albicans [15]): 25 µg/mL; MIC (Candida albicans [15]): 12.5 µg/mL
6,6,6,6,COc1cc(/C=C/C(=O)c2ccccc2)ccc1OCc1nnc(-c2ccccc2O)o1,19,25,22,18,12.5,27,15,12.5,20,16,25,12.5,20,22,17,12.5,MFC (Aspergillus niger [11]): 12.5 µg/mL; MIC (Aspergillus niger [11]): 6 µg/mL; MFC (Candida albicans [15]): 12.5 µg/mL; MIC (Candida albicans [15]): 6 µg/mL
6,12.5,12.5,12.5,COc1cc(/C=C/C(=O)c2ccccc2)ccc1OCc1nnc(COc2ccccc2)o1,17,23,20,16,25,24,12,12.5,18,14,25,25,18,22,15,12.5,MFC (Aspergillus niger [11]): 12.5 µg/mL; MIC (Aspergillus niger [11]): 6 µg/mL; MFC (Candida albicans [15]): 25 µg/mL; MIC (Candida albicans [15]): 12.5 µg/mL
12.5,12.5,12.5,12.5,COc1ccc(C(=O)/C=C/c2ccc(OCc3nnc(-c4ccc(Cl)cc4)o3)c(OC)c2)cc1,15,22,19,16,50,24,12,50,17,13,21,100,17,19,14,100,MFC (Aspergillus niger [11]): 50 µg/mL; MIC (Aspergillus niger [11]): 12.5 µg/mL
25,25,25,12.5,COc1cc(/C=C/C(=O)c2ccc(O)cc2)ccc1OCc1nnc(-c2ccc(Cl)cc2)o1,15,22,18,14,25,23,11,100,16,13,21,100,17,18,13,50,MFC (Candida albicans [15]): 25 µg/mL; MIC (Candida albicans [15]): 12.5 µg/mL
25,12.5,50,12.5,COc1cc(/C=C/C(=O)c2ccc(O)cc2)ccc1OCc1nnc(-c2ccc([N+](=O)[O-])cc2)o1,13,21,17,13,50,23,10,50,15,11,19,100,15,17,12,100,MFC (Aspergillus niger [11]): 100 µg/mL; MIC (Aspergillus niger [11]): 25 µg/mL
25,25,12.5,12.5,COc1cc(/C=C/C(=O)c2ccc(O)cc2)ccc1OCc1nnc(-c2ccc(C)cc2)o1,17,23,20,15,25,25,12,50,19,14,23,100,17,20,15,25,MFC (Candida albicans [15]): 100 µg/mL; MIC (Candida albicans [15]): 25 µg/mL
–,–,–,–,C[C@@H](c1ncncc1F)[C@](O)(Cn1cncn1)c1ccc(F)cc1F [VORICONAZOLE],–,–,–,24,–,–,–,–,–,–,30,–,26,28,–,–,MFC (Aspergillus niger [11]): 12.5 µg/mL; MIC (Aspergillus niger [11]): 6 µg/mL; MFC (Candida albicans [15]): 12.5 µg/mL; MIC (Candida albicans [15]): 6 µg/mL

SMILES,MIC (Staphylococcus aureus [6]) [µg/mL],MIC (Pseudomonas aeruginosa [13]) [µg/mL],MIC (Escherichia coli [20]) [µg/mL],MIC (Bacillus subtilis [21]) [µg/mL],zone of inhibition at 200 µg/mL (Staphylococcus aureus [1]) [mm],zone of inhibition at 100 µg/mL (Pseudomonas aeruginosa [2]) [mm],zone of inhibition at 200 µg/mL (Escherichia coli [3]) [mm],zone of inhibition at 100 µg/mL (Candida albicans [4]) [mm],MBC (Bacillus subtilis [5]) [µg/mL],zone of inhibition at 200 µg/mL (Pseudomonas aeruginosa [7]) [mm],zone of inhibition at 100 µg/mL (Bacillus subtilis [8]) [mm],MBC (Staphylococcus aureus [9]) [µg/mL],zone of inhibition at 100 µg/mL (Escherichia coli [10]) [mm],zone of inhibition at 200 µg/mL (Bacillus subtilis [12]) [mm],zone of inhibition at 200 µg/mL (Aspergillus niger [14]) [mm],MBC (Pseudomonas aeruginosa [16]) [µg/mL],zone of inhibition at 200 µg/mL (Candida albicans [17]) [mm],zone of inhibition at 100 µg/mL (Aspergillus niger [18]) [mm],zone of inhibition at 100 µg/mL (Staphylococcus aureus [19]) [mm],MBC (Escherichia coli [22]) [µg/mL],further results
O=C(O)c1cn(C2CC2)c2cc(N3CCNCC3)c(F)cc2c1=O [CIPROFLOXACIN],6,6,6,6,24,32,27,–,12.5,33,21,12.5,–,22,–,12.5,–,–,23,12.5,–
